Reference: paper PMC3653324 (Translational stroke research, 2012)

Key:
H4IIE cells [1] = type: cell-based; settings: 24 hr
P-glycoprotein (PgP) = assay: P-glycoprotein; type: cell-based, rat; settings: H4IIE cells, MTT, 24 hr, single exposure concentration (20 or 50 μM), without CSA
S. typhimurium TA989 = assay: Ames test for mutagenicity, frame-shift strain; type: cell-based; settings: first TA98 column; for TA98+S9: with S9, up to 10 μM; for TA98−S9: without S9, up to 10 μM
CYP1A2 = molecular target: T1, CYP1A2 (Homo sapiens, UniProt P05177); assay: Cloe Screen Cytochrome P450 Inhibition assay; type: in vitro ADME; settings: for CYP1A2 inhibition classification: classified from IC50
T1 sequence (P05177 1-516): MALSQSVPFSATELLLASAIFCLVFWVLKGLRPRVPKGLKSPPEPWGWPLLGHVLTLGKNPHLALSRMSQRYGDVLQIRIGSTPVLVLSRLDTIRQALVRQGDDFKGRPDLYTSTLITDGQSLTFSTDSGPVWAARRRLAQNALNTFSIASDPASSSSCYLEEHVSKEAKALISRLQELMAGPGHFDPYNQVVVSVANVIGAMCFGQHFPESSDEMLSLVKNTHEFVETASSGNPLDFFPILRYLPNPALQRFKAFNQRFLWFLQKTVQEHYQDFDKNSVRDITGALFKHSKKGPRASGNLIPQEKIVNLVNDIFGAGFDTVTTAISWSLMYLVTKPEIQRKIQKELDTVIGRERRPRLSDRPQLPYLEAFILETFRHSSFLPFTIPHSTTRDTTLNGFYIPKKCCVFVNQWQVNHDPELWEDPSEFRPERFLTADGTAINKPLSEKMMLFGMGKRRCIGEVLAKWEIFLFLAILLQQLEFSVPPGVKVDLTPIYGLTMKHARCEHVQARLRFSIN

CYP2C9 = CYP2C9 (Homo sapiens, UniProt P11712); assay: Cloe Screen Cytochrome P450 Inhibition assay; type: in vitro ADME
Sequence of CYP2C9 (P11712 whole entry): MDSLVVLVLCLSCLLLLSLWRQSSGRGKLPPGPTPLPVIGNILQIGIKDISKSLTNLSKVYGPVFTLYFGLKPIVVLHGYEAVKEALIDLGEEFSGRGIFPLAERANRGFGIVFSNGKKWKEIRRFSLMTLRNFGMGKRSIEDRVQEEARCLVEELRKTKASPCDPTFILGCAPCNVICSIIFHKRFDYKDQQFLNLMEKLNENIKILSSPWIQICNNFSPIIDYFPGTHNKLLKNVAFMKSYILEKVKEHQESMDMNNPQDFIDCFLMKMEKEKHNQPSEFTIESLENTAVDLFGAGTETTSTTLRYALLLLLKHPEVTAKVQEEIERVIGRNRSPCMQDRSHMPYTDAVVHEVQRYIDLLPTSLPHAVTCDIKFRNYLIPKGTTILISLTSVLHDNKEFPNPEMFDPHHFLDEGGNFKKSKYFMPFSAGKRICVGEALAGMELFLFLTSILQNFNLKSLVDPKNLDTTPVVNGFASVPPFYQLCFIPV

CYP3A4 = CYP3A4 (Homo sapiens, UniProt P08684); assay: Cloe Screen Cytochrome P450 Inhibition assay; type: in vitro ADME
Sequence of CYP3A4 (P08684 2-503): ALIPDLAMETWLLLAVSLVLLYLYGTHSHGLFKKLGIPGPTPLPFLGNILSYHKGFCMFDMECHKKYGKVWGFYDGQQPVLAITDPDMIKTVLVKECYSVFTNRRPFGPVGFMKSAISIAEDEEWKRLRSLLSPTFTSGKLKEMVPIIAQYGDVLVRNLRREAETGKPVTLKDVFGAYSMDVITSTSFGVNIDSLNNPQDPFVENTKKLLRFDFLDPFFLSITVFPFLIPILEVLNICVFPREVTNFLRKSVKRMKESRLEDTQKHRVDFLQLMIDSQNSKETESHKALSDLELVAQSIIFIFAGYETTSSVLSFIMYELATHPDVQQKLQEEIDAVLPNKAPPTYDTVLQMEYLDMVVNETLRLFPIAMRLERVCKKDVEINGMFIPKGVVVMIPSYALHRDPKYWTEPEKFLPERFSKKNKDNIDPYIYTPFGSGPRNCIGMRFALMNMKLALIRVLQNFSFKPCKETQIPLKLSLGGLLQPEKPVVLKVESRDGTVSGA

CYP2D6 = CYP2D6 (Homo sapiens, UniProt P10635); assay: Cloe Screen Cytochrome P450 Inhibition assay; type: in vitro ADME
Sequence of CYP2D6 (P10635 whole entry): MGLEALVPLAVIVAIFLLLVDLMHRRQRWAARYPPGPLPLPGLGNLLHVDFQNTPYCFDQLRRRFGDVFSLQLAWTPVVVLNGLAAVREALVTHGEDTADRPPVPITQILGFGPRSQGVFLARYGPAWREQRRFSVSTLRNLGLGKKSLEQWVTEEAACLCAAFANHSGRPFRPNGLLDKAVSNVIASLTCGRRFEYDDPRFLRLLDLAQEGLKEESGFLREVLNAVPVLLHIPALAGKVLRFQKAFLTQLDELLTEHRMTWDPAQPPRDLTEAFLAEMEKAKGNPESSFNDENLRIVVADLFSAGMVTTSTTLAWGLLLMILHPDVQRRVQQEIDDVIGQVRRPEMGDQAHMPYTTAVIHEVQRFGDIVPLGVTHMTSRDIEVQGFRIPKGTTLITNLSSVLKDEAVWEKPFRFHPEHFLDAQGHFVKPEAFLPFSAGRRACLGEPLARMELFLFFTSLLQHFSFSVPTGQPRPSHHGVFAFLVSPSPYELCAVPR
Outline: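 Run blinded. […] Metabolite formation was monitored by LC-MS/MS. IC50 was calculated from the decrease in metabolite formation relative to vehicle control. Quinidine served as positive control inhibitor.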

CYP2C19 = CYP2C19 (Homo sapiens, UniProt P33261); assay: Cloe Screen Cytochrome P450 Inhibition assay; type: in vitro ADME
Sequence of CYP2C19 (P33261 whole entry): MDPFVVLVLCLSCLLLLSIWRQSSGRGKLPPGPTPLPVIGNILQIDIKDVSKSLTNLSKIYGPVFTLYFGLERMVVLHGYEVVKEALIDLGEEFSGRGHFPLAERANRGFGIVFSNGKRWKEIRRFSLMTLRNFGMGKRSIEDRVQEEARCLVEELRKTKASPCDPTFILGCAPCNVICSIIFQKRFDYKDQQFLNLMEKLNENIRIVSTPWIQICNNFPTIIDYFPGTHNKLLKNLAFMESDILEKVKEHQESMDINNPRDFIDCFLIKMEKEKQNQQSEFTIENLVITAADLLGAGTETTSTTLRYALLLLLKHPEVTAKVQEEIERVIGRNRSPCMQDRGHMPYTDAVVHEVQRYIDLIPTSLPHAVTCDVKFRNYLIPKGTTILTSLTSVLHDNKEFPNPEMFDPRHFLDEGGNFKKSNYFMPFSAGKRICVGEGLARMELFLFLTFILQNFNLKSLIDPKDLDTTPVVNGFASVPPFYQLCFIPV

H4IIE cells [2] = assay: CeeTox cellular ATP content; settings: 24 hr
H4IIE cells [3] = assay: CeeTox cell mass; settings: 24 hr
H4IIE cells [4] = assay: CeeTox membrane toxicity; settings: 24 hr, α-GST leakage
[5] = system: Intracellular glutathione (GSH); assay: CeeTox intracellular glutathione; settings: H4IIE cells
8-Isoprostane (8-ISO) = assay: CeeTox lipid peroxidation measured as 8-isoprostane; settings: H4IIE cells, 8-ISO score
Caspase 3 = assay: CeeTox apoptosis; type: cell-based, rat; settings: H4IIE cells; for Caspase 3 Activity (Index/Dose): dose: dose at which the index was seen; for Caspase 3 Activity (Index/Dose): index: index of RFU
P-glycoprotein (MDR1) = assay: BBB penetration; type: in vitro ADME, canine; settings: dog, MDCK-MDR1
Outline: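 MDCK cells transfected with human MDR1 (P-gp) were grown to a confluent monolayer over 4 days. Test compound was added apically, and A→B transport was followed over 60 min; B→A transport was also measured. Compound on each side was quantified by GC/MS. Papp was calculated for both directions, and efflux ratio = Papp B→A/Papp A→B. High BBB potential: Papp A→B ≥3.0×10⁻⁶ cm/s and efflux <3.0.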

Compound	MTT TC50 (H4IIE cells [1]) [µM]	% Control(Compound) (P-glycoprotein (PgP)) [% Control]	TA98+S9 (S. typhimurium TA989)	TA98−S9 (S. typhimurium TA989)	IC50 (CYP1A2) [µM]	CYP1A2 inhibition classification (CYP1A2)	IC50 (CYP2C9) [µM]	IC50 (CYP3A4) [µM]	IC50 (CYP2D6) [µM]	IC50 (CYP2C19) [µM]	ATP TC50 (H4IIE cells [2]) [µM]	Cell Mass TC50 (H4IIE cells [3]) [µM]	MemTox TC50 (H4IIE cells [4]) [µM]	Total GSH TC50 [5] [µM]	Membrane Lipid Peroxidation (8-Isoprostane (8-ISO))	Caspase 3 Activity (Index/Dose): dose (Caspase 3)	Caspase 3 Activity (Index/Dose): index (Caspase 3)	Papp A→B at 60 min (P-glycoprotein (MDR1)) [×10⁻⁶ cm/s]	efflux ratio at 60 min (P-glycoprotein (MDR1))
CC(C)Oc1cc(-c2ccc(O)c(O)c2)nc2ccccc12 [CSMC-17, 4-isopropoxy-2-(3,4-dihydroxyphenyl)quinoline]	298	80.8	Negative (Not mutagenic < 10 μM (NEGATIVE))	Negative (Not mutagenic < 10 μM (NEGATIVE))	7.49	moderate inhibition	> 10	> 10	> 10	> 10	217	241	>300	295	0				
COc1cc(-c2oc3cc(C)c(C)cc3c(=O)c2O)ccc1O [CSMC-15, 6,7-dimethyl-3,4'-dihydroxy-3'-methoxyflavone]	74	70.8	Negative (Not mutagenic < 10 μM (NEGATIVE))	Negative (Not mutagenic < 10 μM (NEGATIVE))	> 25		> 10	> 10	> 10	> 10	78	79	>300	76	0	300	1 (0–200 = 1)	4.08	0.4
Cc1ccc2oc(-c3ccc(O)c(O)c3)c(O)c(=O)c2c1 [CSMC-11, 6-methyl-3,3',4'-trihydroxy flavone]	>300	80.3	Negative (Not mutagenic < 10 μM (NEGATIVE))	Negative (Not mutagenic < 10 μM (NEGATIVE))	> 25		> 10	> 10	> 10	> 10	52	>300	>300	>300	0	300	1 (0–200 = 1)	6.67	0.12
CCc1ccc2oc(-c3ccc(O)c(O)c3)c(O)c(=O)c2c1 [CSMC-9, 6-ethyl-3,3',4'-trihydroxy flavone]	81	97.0	Negative (Not mutagenic < 10 μM (NEGATIVE))	Negative (Not mutagenic < 10 μM (NEGATIVE))	11.6		> 10	> 10	> 10	> 10	80	82	>300	149	0	300	1 (0–200 = 1)	40.9	0.19
CCOc1cc(-c2ccc(O)c(O)c2)nc2ccccc12 [CSMC-16, 4-ethoxy-2-(3,4-dihydroxyphenyl)quinoline]	170	81.3	Negative (Not mutagenic < 10 μM (NEGATIVE))	Negative (Not mutagenic < 10 μM (NEGATIVE))	3.99	moderate inhibition	> 10	> 10	> 10	> 10	162	215	>300	243	0				
COc1cc(-c2ccc(O)c(O)c2)nc2ccccc12 [CSMC-12, 4-methoxy-2-(3,4-dihydroxyphenyl)quinoline]	293	85.9	Negative (Not mutagenic < 10 μM (NEGATIVE))	Negative (Not mutagenic < 10 μM (NEGATIVE))	3.7	moderate inhibition	> 10	> 10	> 10	> 10	223	208	>300	>300	1 (1 = Modest increase with maximum values ≤ 15 pg/mL)				
Cc1cc(O)c(C(=O)/C=C/c2ccc(O)c(O)c2)cc1C [CSMC-10, 4',5'-dimethyl-2',3,4-trihydroxychalcone]	83	73.4	Negative (Not mutagenic < 10 μM (NEGATIVE))	Negative (Not mutagenic < 10 μM (NEGATIVE))	6.99	moderate inhibition	> 10	> 10	> 10	> 10	75	86	>300	144	2 (2 = Concentration related increase with maximum values ≥ 15 pg/mL)	100	1 (0–200 = 1)		
